Results reported in ChEMBL document CHEMBL4311956, “A Qualified Success: Discovery of a New Series of ATAD2 Bromodomain Inhibitors with a Novel Binding Mode Using High-Throughput Screening and Hit Qualification” (J Med Chem, 2019).

How the values were obtained:
[1] = target: Nucleosome-remodeling factor subunit BPTF (Homo sapiens, UniProt Q12830); assay: Inhibition of BPTF (unknown origin) by TR-FRET assay
[2] = target: T1, ATPase family AAA domain-containing protein 2 (Homo sapiens, UniProt Q6PL18); assay: Displacement of SGRG-K(Ac)-GG-K(Ac)-GLG-K(Ac)-GGAKRHRKV-biotin) from His6/FLAG-tagged TEV fused ATAD2 bromodomain (981 to 1121 residues) (unknown origin) expressed in Escherichia coli BL21(DE3) cells after 30 mins by TR-FRET assay
T1 sequence (Q6PL18 whole entry): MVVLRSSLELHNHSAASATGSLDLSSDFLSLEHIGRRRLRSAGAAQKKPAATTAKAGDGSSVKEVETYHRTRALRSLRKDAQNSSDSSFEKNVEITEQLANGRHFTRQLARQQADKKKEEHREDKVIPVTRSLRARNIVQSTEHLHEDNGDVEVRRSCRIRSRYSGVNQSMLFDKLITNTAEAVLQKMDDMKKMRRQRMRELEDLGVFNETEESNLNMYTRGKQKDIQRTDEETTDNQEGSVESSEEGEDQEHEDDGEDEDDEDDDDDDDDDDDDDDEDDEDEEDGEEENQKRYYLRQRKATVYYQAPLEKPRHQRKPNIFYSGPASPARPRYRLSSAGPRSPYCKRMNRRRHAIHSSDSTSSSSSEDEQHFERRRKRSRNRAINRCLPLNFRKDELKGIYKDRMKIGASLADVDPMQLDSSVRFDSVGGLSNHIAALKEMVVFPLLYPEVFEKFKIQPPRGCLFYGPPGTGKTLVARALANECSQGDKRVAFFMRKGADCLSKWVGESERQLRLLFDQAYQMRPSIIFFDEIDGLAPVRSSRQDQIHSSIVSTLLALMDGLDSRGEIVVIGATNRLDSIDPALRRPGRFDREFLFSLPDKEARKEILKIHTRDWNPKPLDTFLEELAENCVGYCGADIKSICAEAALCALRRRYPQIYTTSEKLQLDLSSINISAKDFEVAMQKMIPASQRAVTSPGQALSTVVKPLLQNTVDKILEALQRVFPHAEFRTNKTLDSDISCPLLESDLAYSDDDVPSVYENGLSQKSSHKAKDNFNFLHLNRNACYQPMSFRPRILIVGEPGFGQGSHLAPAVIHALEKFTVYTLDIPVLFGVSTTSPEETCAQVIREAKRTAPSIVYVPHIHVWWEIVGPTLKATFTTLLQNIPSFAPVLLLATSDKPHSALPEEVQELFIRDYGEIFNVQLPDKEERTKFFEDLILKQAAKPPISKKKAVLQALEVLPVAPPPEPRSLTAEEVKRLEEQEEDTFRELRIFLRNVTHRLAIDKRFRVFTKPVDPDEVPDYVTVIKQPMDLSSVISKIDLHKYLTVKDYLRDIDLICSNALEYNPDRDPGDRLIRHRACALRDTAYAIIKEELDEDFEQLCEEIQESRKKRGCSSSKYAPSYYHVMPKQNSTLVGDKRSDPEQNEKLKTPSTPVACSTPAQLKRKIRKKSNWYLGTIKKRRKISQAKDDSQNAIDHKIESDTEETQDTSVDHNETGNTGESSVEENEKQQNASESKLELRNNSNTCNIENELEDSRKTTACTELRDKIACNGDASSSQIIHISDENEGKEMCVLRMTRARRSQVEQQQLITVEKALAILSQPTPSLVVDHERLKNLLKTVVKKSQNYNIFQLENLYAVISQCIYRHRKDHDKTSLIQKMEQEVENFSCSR

[3] = target: Bromodomain-containing protein 4 (Homo sapiens, UniProt O60885, Y390A); assay: Displacement of Alexa Fluor 647 labelled ligand from His6-tagged BRD4 BD1 (1 to 477 residues)/BD2 Y390A mutant (unknown origin) after 30 mins by TR-FRET assay
In short: (§1)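 BET selectivity by TR-FRET fluoroligand displacement. Uses tandem BET bromodomain constructs carrying a mutation in the non-assayed bromodomain.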

[4] = target: Bromodomain-containing protein 4 (Homo sapiens, UniProt O60885, Y97A); assay: Displacement of Alexa Fluor 647 labelled ligand from His6-tagged BRD4 BD2 (1 to 477 residues)/BD1 Y97A mutant (unknown origin) after 30 mins by TR-FRET assay; in short: as §1
Homo sapiens [5] = organism: Homo sapiens; assay: Selectivity ratio, ratio of displacement of Alexa Fluor 647 labelled ligand from His6-tagged BRD4 BD1 (1 to 477 residues)/BD2 Y390A mutant (unknown origin) to displacement of SGRG-K(Ac)-GG-K(Ac)-GLG-K(Ac)-GGAKRHRKV-biotin) from His6/FLAG-tagged TEV fused ATAD2 bromodomain (981 to 1121 residues) expressed in Escherichia coli BL21(DE3) cells
[6] = target: Bromodomain-containing protein 2 (Homo sapiens, UniProt P25440, Y113A); assay: Displacement of Alexa Fluor 647 labelled ligand from His6-tagged BRD2 BD2 (1 to 473 residues)/BD1 Y113A mutant (unknown origin) after 30 mins by TR-FRET assay; in short: as §1
[7] = target: Bromodomain-containing protein 3 (Homo sapiens, UniProt Q15059, Y348A); assay: Displacement of Alexa Fluor 647 labelled ligand from His6-tagged BRD3 BD1(1 to 435 residues)/BD2 Y348A mutant (unknown origin) after 30 mins by TR-FRET assay; in short: as §1
[8] = target: Bromodomain testis-specific protein (Homo sapiens, UniProt Q58F21, Y309A); assay: Displacement of Alexa Fluor 647 labelled ligand from His6/FLAG-tagged TEV fused BRDT BD1(1 to 397 residues)/BD2 Y309A mutant (unknown origin) after 30 mins by TR-FRET assay; in short: as §1
[9] = target: Bromodomain-containing protein 9 (Homo sapiens, UniProt Q9H8M2); assay: Inhibition of BRD9 (unknown origin) by TR-FRET assay
[10] = target: Bromodomain and PHD finger-containing protein 3 (Homo sapiens, UniProt Q9ULD4); assay: Inhibition of BRPF3 (unknown origin) by TR-FRET assay
Homo sapiens [11] = organism: Homo sapiens; assay: Selectivity ratio, ratio of inhibition of TAF1 BD2 (unknown origin) to displacement of SGRG-K(Ac)-GG-K(Ac)-GLG-K(Ac)-GGAKRHRKV-biotin) from His6/FLAG-tagged TEV fused ATAD2 bromodomain (981 to 1121 residues) expressed in Escherichia coli BL21(DE3) cells

Chain of Bromodomain-containing protein 2 (P25440 whole entry Y113A, the tested form may be a part): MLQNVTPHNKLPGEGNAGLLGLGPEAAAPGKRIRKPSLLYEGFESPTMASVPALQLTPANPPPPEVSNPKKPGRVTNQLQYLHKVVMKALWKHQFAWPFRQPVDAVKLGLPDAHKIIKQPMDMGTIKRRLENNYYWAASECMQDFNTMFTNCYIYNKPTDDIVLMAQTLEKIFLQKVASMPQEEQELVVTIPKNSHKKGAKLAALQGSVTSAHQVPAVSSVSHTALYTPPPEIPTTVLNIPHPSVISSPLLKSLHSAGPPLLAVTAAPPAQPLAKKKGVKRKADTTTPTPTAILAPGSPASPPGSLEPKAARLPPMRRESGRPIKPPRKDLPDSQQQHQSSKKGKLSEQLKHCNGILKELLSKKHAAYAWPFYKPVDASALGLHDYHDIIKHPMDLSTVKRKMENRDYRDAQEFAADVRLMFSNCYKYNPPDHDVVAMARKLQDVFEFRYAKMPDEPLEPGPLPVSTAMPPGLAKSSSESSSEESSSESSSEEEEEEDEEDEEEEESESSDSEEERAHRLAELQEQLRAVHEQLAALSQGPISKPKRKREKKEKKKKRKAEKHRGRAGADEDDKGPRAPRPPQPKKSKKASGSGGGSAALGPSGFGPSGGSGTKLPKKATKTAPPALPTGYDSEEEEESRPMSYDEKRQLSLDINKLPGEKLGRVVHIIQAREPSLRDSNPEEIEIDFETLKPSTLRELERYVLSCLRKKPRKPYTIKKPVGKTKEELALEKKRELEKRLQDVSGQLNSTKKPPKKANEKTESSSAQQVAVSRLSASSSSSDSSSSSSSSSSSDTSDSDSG
Chain of Bromodomain-containing protein 3 (Q15059 2-726 Y348A limits assumed): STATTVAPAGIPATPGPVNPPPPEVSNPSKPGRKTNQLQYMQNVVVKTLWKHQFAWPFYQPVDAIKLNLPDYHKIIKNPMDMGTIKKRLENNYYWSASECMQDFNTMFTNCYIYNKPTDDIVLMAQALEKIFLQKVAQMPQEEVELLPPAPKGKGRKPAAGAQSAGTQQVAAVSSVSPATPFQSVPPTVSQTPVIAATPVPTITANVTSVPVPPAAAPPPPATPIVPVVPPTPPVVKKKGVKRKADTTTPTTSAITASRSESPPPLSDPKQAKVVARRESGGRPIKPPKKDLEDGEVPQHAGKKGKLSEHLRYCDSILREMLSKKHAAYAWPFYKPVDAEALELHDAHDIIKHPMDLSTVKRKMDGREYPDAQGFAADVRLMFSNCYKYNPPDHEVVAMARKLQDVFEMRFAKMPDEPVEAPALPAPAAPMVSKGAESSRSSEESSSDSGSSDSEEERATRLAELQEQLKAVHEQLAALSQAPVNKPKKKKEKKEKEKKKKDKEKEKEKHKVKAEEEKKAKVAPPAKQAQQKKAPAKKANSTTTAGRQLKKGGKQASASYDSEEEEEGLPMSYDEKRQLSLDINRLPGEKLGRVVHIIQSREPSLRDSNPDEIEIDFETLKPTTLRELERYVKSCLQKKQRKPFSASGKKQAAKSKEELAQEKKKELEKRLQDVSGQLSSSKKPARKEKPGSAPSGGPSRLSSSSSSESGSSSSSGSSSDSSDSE
Chain of Bromodomain and PHD finger-containing protein 3 (Q9ULD4 whole entry, the tested form may be a part): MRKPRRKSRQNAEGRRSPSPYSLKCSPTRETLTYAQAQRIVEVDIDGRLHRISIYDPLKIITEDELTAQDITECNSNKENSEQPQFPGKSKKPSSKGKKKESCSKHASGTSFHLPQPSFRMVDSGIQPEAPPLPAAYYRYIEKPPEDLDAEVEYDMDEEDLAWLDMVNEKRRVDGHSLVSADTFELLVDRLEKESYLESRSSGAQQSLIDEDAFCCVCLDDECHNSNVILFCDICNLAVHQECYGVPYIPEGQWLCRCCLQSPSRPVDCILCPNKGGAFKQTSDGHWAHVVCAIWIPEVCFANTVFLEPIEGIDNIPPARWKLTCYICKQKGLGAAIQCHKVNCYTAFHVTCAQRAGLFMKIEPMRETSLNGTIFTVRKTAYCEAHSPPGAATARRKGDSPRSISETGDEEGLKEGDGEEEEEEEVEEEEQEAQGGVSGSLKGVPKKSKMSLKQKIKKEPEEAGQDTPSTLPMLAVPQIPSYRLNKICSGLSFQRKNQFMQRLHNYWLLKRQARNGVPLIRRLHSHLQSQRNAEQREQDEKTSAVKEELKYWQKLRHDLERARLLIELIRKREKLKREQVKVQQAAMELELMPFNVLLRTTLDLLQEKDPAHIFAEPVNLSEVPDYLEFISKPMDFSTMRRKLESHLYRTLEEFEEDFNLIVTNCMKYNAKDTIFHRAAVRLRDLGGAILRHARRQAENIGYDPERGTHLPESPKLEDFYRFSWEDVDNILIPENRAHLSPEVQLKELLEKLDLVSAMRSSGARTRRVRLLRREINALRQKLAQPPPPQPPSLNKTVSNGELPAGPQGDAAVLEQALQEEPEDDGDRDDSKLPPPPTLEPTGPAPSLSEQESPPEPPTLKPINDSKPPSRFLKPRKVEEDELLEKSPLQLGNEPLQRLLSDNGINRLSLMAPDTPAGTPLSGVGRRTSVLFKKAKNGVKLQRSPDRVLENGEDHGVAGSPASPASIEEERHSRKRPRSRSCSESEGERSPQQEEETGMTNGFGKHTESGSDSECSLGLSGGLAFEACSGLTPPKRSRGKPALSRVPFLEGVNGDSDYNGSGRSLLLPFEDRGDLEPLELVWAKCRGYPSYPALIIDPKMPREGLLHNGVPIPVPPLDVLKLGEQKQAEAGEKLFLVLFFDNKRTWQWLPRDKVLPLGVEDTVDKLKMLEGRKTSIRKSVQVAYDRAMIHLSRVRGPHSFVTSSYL
Chain of Bromodomain-containing protein 9 (Q9H8M2 whole entry): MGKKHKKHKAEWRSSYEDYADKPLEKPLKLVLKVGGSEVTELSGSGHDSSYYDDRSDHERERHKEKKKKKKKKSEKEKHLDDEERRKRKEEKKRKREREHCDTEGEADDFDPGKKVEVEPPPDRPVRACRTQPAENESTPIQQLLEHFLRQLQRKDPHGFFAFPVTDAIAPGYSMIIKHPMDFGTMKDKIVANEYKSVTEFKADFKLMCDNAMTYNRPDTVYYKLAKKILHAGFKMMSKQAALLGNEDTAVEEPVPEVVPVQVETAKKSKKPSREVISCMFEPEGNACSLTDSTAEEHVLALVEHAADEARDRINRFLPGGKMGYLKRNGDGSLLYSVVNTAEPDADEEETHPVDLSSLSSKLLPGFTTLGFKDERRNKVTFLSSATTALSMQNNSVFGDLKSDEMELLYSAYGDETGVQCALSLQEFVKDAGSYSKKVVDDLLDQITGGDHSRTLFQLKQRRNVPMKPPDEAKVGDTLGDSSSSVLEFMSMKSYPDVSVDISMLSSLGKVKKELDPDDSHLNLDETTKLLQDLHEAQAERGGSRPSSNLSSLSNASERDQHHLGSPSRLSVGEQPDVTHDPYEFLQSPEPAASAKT

IC50 [1]: 63.1 µM | IC50 [2]: 0.316 µM | IC50 [3]: 50.1 µM | IC50 [4]: 20 µM | Selectivity ratio (Homo sapiens [5]): > 100 | IC50 [6]: 20 µM | IC50 [7]: > 50.1 µM | IC50 [8]: 25.1 µM | IC50 [9]: > 50.1 µM | IC50 [10]: 10 µM
SMILES: CC1(C2CC2)NC(=O)N(CC(=O)Nc2ccc(Br)c(S(=O)(=O)N3CCCCC3)c2)C1=O (racemic)
Selectivity ratio (Homo sapiens [11]): > 10
